Bounds are passed on as bounds.

The nature of data set [1]: Solubility measured pH 7.4 at 25 degree C. The following applies: buffer, read-out: S. The format is physicochemical.
A short description of data set [2]: Ionization constant (pKa). The format is physicochemical. The procedure, abridged:
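The half-neutralization point was found by titration with 0.5 N NaOH and 0.5 N HCl in 30% EtOH–H2O using a glass electrode.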

A short description of data set [3]: Partition coefficient (logD7.4). The format is physicochemical. The conditions noted are these: octanol/water, pH 7.4. The essentials: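 Compound was equilibrated between 1-octanol and 0.1 ionic strength pH 7.4 phosphate buffer; each phase was quantified by UV spectrophotometry.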
Data set [4] addresses Carbonic anhydrase 2 (Homo sapiens, UniProt P00918). Briefly: Inhibition of human carbonic anhydrase II. The conditions noted are these: read-out: I50. The essentials: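 CA II was affinity-purified from human erythrocytes. CO2 hydration was assayed by pH stat in 0.02 M Tris chloride, pH 8.6, at 2 °C with CO2–air (5:95) bubbled at 150 mL/min. The 0.025 N NaOH volume needed to hold pH 8.3 over 3 min was recorded, with inhibitor added before enzyme. I50 was read from semilog plots of % inhibition versus log concentration.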

Data set [5] can be described thus: Solubility measured in water. The class given is physicochemical. The following applies: read-out: S. The procedure, abridged: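 Solubility was measured in water at 25 °C.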
The test system of data set [6] is Oryctolagus cuniculus. As to the kind of experiment: Ability to penetrate the albino rabbit eye and to inhibit the target enzyme in an homogenate of the iris-ciliary body at 1 hr postdosing, ex vivo when dosed in 0.5% aqueousi (hydroxymethyl) cellulose. The class given is functional. The essentials:
(§1)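 Albino rabbits received one 50 μL drop of test suspension topically; 1 h after dosing the iris-ciliary body was homogenized and its carbonic anhydrase activity measured ex vivo. Screening used 0.5%, with lower concentrations for some compounds. Reference suspensions were given as 0.1% in 0.5% aqueous (hydroxyethyl)cellulose.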

Data set [7] can be described thus: Aqueous solubility (25 degree C). The format is physicochemical. The conditions noted are these: read-out: S.
The test system of data set [8] is Oryctolagus cuniculus. As to the kind of experiment: Ability to penetrate the albino rabbit eye and to inhibit the target enzyme in an homogenate of the iris-ciliary body at 1 hr postdosing, ex vivo when dosed in 0.1% aqueousi (hydroxymethyl) cellulose. The class given is functional. The procedure, abridged: as §1
Data set [9] has as its system Oryctolagus cuniculus. Briefly: Ability to penetrate the albino rabbit eye and to inhibit the target enzyme in an homogenate of the iris-ciliary body at 1 hr postdosing, ex vivo when dosed in 0.05% aqueousi (hydroxymethyl) cellulose. The class given is functional. The essentials: as §1
Data set [10] is described as follows: Solubility (pH 7.4, 25 degree C). The format is physicochemical. The following applies: buffer, read-out: S.

`CN1CCN(Cc2ccc(C(=O)c3csc(S(N)(=O)=O)c3)cc2)CC1.Cl`: the solubility in [1] is 2 mg/mL; in [5], 5 mg/mL. In addition, in [2], the pKa (as a rule, the negative logarithm of the acid dissociation constant) turned out to be 9.32. The pH-dependent lipophilicity (logD) (commonly lipophilicity at a set pH, counting ionised and neutral species) in [3] is 0.362. Besides, the IC50 in data set [4] came out at 4 nM. The Inhibition (commonly how much of the control response was suppressed) in data set [6] is reported as 90%.
As to `CN1CCN(Cc2ccc(S(=O)(=O)c3csc(S(N)(=O)=O)c3)cc2)CC1.Cl`, the solubility in data set [7] was greater than 43 mg/mL; in [10], greater than 56 mg/mL. The same compound gave a pKa in [2] of 9.25. This compound also had a logD in data set [3] of 0.38. Also, the Inhibition in data set [8] is given as 90%; in data set [9] it was 29%; in data set [6] it was 92%. For the same compound, in data set [4], the IC50 came to 11 nM.

For the origin of these results see ChEMBL document CHEMBL1125318, “4-substituted thiophene- and furan-2-sulfonamides as topical carbonic anhydrase inhibitors” (J Med Chem, 1992).
